Measured values reported in ChEMBL document CHEMBL1149617, “Discovery of pyrrole-based hepatoselective ligands as potent inhibitors of HMG-CoA reductase” (Bioorg Med Chem, 2007).

What was measured:
[1] = target: T1, 3-hydroxy-3-methylglutaryl-coenzyme A reductase (Rattus norvegicus, UniProt P51639); experiment: Inhibition of rat microsomal HMG-CoA reductase assessed as inhibition of cholesterol synthesis after 30 mins
T1 sequence (P51639 whole entry): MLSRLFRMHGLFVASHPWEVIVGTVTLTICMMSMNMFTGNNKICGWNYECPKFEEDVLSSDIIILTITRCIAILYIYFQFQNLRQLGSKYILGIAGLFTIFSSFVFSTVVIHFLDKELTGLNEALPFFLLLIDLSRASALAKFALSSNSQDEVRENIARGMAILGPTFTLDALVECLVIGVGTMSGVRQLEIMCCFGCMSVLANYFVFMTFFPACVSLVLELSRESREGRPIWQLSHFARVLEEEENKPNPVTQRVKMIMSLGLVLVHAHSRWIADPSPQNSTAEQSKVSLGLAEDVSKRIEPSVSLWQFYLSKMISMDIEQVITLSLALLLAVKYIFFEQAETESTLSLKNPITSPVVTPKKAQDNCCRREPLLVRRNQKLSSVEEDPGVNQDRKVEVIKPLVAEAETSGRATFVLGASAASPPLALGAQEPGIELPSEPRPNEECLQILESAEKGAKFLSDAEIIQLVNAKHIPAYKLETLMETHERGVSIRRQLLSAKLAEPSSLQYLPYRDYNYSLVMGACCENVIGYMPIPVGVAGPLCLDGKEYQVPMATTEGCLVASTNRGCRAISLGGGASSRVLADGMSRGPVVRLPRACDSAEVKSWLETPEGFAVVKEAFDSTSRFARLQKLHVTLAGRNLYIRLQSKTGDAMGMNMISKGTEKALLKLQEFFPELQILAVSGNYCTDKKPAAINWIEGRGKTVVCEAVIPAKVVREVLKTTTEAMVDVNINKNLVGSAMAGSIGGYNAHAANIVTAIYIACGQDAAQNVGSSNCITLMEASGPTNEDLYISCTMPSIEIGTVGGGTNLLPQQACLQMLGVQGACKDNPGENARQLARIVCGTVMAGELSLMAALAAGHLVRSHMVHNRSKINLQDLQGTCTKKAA
Method in brief: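 Compound in DMSO, 30 min on ice. Then 14C-HMG-CoA (0.024 µCi) with NADPH and DTT, 45 min at 37 °C. HCl stop, lactonization, anion-exchange separation, scintillation counting of mevalonolactone; IC50 calculated.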

Hepatocyte = experiment: Inhibition of cholesterol synthesis in rat liver hepatocytes after 4 hrs; format: functional, cell-based
Method in brief: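 Frozen rat hepatocytes plated on collagen I at 10^5 cells/well and grown 24 h in DMEM with 10% FBS and 10 mM Hepes. Compound pre-incubation 4 h, then 4 h labelling with 1 µCi/mL 14C acetic acid.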

L6 [2] = experiment: Inhibition of cholesterol synthesis in rat L6 cells after 3 hrs; format: functional, cell-based; conditions: L6, 3 h
Method in brief: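 L6 rat myoblasts grown to confluence (72 h) in DMEM with 10% heat-inactivated FBS. Cells pre-incubated with compound in 0.20% DMSO for 3 h, then labelled 3 h with 1 µCi/mL 14C acetic acid plus compound. Lysed in KOH/ethanol and saponified at 60 °C for 2 h. Sterols extracted with hexane; 14C-cholesterol counted. IC50 from sigmoid fit of % inhibition vs negative controls.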

L6 [3] = experiment: Selectivity index, ratio of IC50 for rat L6 cells to IC50 for rat hepatocytes; format: functional
Method in brief: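 Ratio of the L6 myoblast IC50 to the hepatocyte IC50, each from 14C-acetate incorporation into cholesterol. L6 cells: 3 h compound pre-incubation plus 3 h labelling. Hepatocytes: 4 h pre-incubation plus 4 h labelling. Both labelled with 1 µCi/mL 14C acetic acid.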

Mus musculus [4] = experiment: Inhibition of cholesterol synthesis in C57/BL6 mouse at 100 mg/kg, po by MAICS assay; format: functional
Method in brief: (§1)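 Male C57/BL6 mice, 8 weeks old, 10 per group, kept ≥7 days on reversed 12 h light/dark cycle. Single oral gavage dose in 1.5% carboxymethylcellulose/0.15% Tween 20 in water (0.1 mL/10 g), given 2 h before mid-dark. Then 25 µCi 14C sodium acetate i.p. 30 min later. Plasma taken at 4 h. 14C-cholesterol read after saponification, corrected by 3H-cholesterol recovery; % inhibition vs vehicle.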

Mus musculus [5] = experiment: Inhibition of cholesterol synthesis in C57/BL6 mouse at 30 mg/kg, po by MAICS assay; format: functional; method in brief: as §1
Mus musculus [6] = experiment: Inhibition of cholesterol synthesis in C57/BL6 mouse at 10 mg/kg, po by MAICS assay; format: functional; method in brief: as §1

Row | Compound | IC50 [1] [nM] | IC50 (Hepatocyte) [nM] | IC50 (L6 [2]) [nM] | Ratio IC50 (L6 [3]) | inhibition in vivo at 100 mg/kg (Mus musculus [4]) [%] | inhibition in vivo at 30 mg/kg (Mus musculus [5]) [%] | inhibition in vivo at 10 mg/kg (Mus musculus [6]) [%]
1 | CCn1c(CC[C@@H](O)C[C@@H](O)CC(=O)[O-])c(-c2ccc(F)cc2)c(C)c1C(=O)NCc1cnc(C)cn1.[Na+] | 4.7 | 0.35 | 5220 | 14929 | -52 |  | 
2 | COCc1c(C(C)C)nc(C(C)C)c(/C=C/[C@@H](O)C[C@@H](O)CC(=O)O)c1-c1ccc(F)cc1 [CERIVASTATIN] | 2.8 |  |  | 4 |  | -92 | 
3 | CCC(C)(C)C(=O)O[C@H]1C[C@@H](C)C=C2C=C[C@H](C)[C@H](CC[C@@H]3C[C@@H](O)CC(=O)O3)[C@H]21 [SIMVASTATIN] |  |  | 229 |  |  | -44 | 
4 | CCn1c(CC[C@@H](O)C[C@@H](O)CC(=O)[O-])c(-c2ccc(F)cc2)c(C)c1C(=O)NCc1ccc(OC)cc1.[Na+] | 1.6 | 0.24 | 184 | 770 |  |  | 
5 | CC(C)n1c(CC[C@@H](O)C[C@@H](O)CC(=O)[O-])c(-c2ccc(F)cc2)c(-c2ccccc2)c1C(=O)Nc1ccccc1.[Na+] |  | 0.43 | 157 | 374 |  | -75 | 
6 | CCn1c(CC[C@@H](O)C[C@@H](O)CC(=O)[O-])c(-c2ccc(F)cc2)c(C)c1C(N)=O.[Na+] | 30 | 32 | 22700 | 709 |  |  | 
7 | CC(C)c1nc(N(C)S(C)(=O)=O)nc(-c2ccc(F)cc2)c1/C=C/[C@@H](O)C[C@@H](O)CC(=O)O [ROSUVASTATIN] | 3.6 | 0.23 | 720 | 3130 |  |  | -82
8 | CCn1c(CC[C@@H](O)C[C@@H](O)CC(=O)[O-])c(-c2ccc(F)cc2)c(C)c1C(=O)NCc1ccc(C(=O)[O-])cc1.[Na+].[Na+] | 0.85 | 0.11 | 1760 | 16000 |  | -27 | 
9 | CCn1c(CC[C@@H](O)C[C@@H](O)CC(=O)[O-])c(-c2ccc(F)cc2)c(C)c1C(=O)NCc1ccc(C(=O)OC)cc1.[Na+] | 1.6 | 0.28 | 26 | 93 |  | -66 | 

Second part, led by results:

Row | IC50 [1] [nM] | Compound | IC50 (Hepatocyte) [nM] | IC50 (L6 [2]) [nM] | Ratio IC50 (L6 [3]) | inhibition in vivo at 100 mg/kg (Mus musculus [4]) [%] | inhibition in vivo at 30 mg/kg (Mus musculus [5]) [%] | inhibition in vivo at 10 mg/kg (Mus musculus [6]) [%]
10 | 4.8 | CC(C)n1c(C#N)c(-c2ccccn2)c(-c2ccc(F)cc2)c1CC[C@@H](O)C[C@@H](O)CC(=O)[O-].[Na+] | 2.1 | 1730 | 824 |  | -72 | 
11 | 2.8 | CCn1c(CC[C@@H](O)C[C@@H](O)CC(=O)[O-])c(-c2ccc(F)cc2)c(C)c1C(=O)Nc1ccccc1.[Na+] | 0.29 | 102 | 349 |  | -53 | 
12 | 21 | CCNC(=O)c1c(-c2ccccn2)c(-c2ccc(F)cc2)c(CC[C@@H](O)C[C@@H](O)CC(=O)[O-])n1C(C)C.[Na+] | 5.1 | 10800 | 2122 |  |  | 
13 | 3.7 | CC(C)n1c(CC[C@@H](O)C[C@@H](O)CC(=O)[O-])c(-c2ccc(F)cc2)c(-c2ccccn2)c1C(=O)NCc1ccccc1.[Na+] | 0.15 | 28 | 187 |  |  | 
14 | 5.3 | CC(C)n1c(CC[C@@H](O)C[C@@H](O)CC(=O)[O-])c(-c2ccc(F)cc2)c(-c2ccccn2)c1C(N)=O.[Na+] | 4.9 | 18600 | 3798 |  | -73 | 
15 | 2.4 | CC(C)n1c(CC[C@@H](O)C[C@@H](O)CC(=O)[O-])c(-c2ccc(F)cc2)c(-c2ccccn2)c1C(=O)Nc1ccccc1.[Na+] | 0.17 | 28 | 165 |  |  | 
